Measured values published in ChEMBL document CHEMBL1275461, “Early bactericidal activity and pharmacokinetics of the diarylquinoline TMC207 in treatment of pulmonary tuberculosis” (Antimicrob Agents Chemother, 2008).

Legend:
[1] = tested on: Mycobacterium tuberculosis; assay: Bactericidal activity against Mycobacterium tuberculosis in pulmonary tuberculosis patient assessed as reduction in sputum bacterial count at 600 mg/kg, po once daily measured after 7 days; assay type: functional
Outline: (§1)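 Hospitalized treatment-naïve smear-positive patients took oral doses once daily, observed, after breakfast. Sputum was pooled over 16 h overnight at baseline, after each of the 7 dosing days, and on the night after the first standard-therapy dose. Sputum was stirred, digested with dithiothreitol for 20 min at room temperature, and diluted 10-fold. Dilutions were plated in quadruplicate on selective 7H11 agar and counted after 3-4 weeks at 37°C at 20-200 colonies. The read-out was change in log10 CFU/ml from baseline, with a count of 0 set to log 0.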

[2] = tested on: Mycobacterium tuberculosis; assay: Bactericidal activity against Mycobacterium tuberculosis in pulmonary tuberculosis patient assessed as reduction in sputum bacterial count at 600 […], po once daily measured after 1 day; assay type: functional; outline: as §1
[3] = tested on: Mycobacterium tuberculosis; assay: Bactericidal activity against Mycobacterium tuberculosis in pulmonary tuberculosis patient assessed as reduction in sputum bacterial count at 600 mg/kg, po once daily measured after 4 days; assay type: functional; outline: as §1
Homo sapiens [4] = assay: Cardiotoxicity in pulmonary tuberculosis patient assessed as increase in QT interval at 600 mg/kg, po once daily for 7 days; assay type: toxicity, organism-based; set-up: dose 600 mg/kg, route oral; settings: in vivo, 168 h
[5] = tested on: Mycobacterium tuberculosis; assay: Bactericidal activity against Mycobacterium tuberculosis in pulmonary tuberculosis patient assessed as reduction in sputum bacterial count at 600 mg/kg, po once daily measured after 2 days; assay type: functional; outline: as §1
[6] = tested on: Mycobacterium tuberculosis; assay: Bactericidal activity against Mycobacterium tuberculosis in pulmonary tuberculosis patient assessed as reduction in sputum bacterial count at 600 mg/kg, po once daily measured on day 8 after starting standard TB therapy; assay type: functional; outline: as §1
[7] = tested on: Mycobacterium tuberculosis; assay: Bactericidal activity against Mycobacterium tuberculosis in pulmonary tuberculosis patient assessed as reduction in sputum bacterial count at 600 mg/kg, po once daily measured after 6 days; assay type: functional; outline: as §1
[8] = tested on: Mycobacterium tuberculosis; assay: Bactericidal activity against Mycobacterium tuberculosis in pulmonary tuberculosis patient assessed as reduction in sputum bacterial count at 600 mg/kg, po once daily measured after 3 days; assay type: functional; outline: as §1
[9] = tested on: Mycobacterium tuberculosis; assay: Bactericidal activity against Mycobacterium tuberculosis in pulmonary tuberculosis patient assessed as reduction in sputum bacterial count at 300 mg/kg, po once daily measured on day 8 after starting standard TB therapy; assay type: functional; outline: as §1
[10] = tested on: Mycobacterium tuberculosis; assay: Bactericidal activity against Mycobacterium tuberculosis in pulmonary tuberculosis patient assessed as reduction in sputum bacterial count at 300 […], po once daily measured after 2 days; assay type: functional; outline: as §1
[11] = tested on: Mycobacterium tuberculosis; assay: Bactericidal activity against Mycobacterium tuberculosis in pulmonary tuberculosis patient assessed as reduction in sputum bacterial count at 300 mg/kg, po once daily measured after 5 days; assay type: functional; outline: as §1
[12] = tested on: Mycobacterium tuberculosis; assay: Bactericidal activity against Mycobacterium tuberculosis in pulmonary tuberculosis patient assessed as reduction in sputum bacterial count at 300 […], po once daily measured after 1 day; assay type: functional; outline: as §1
[13] = tested on: Mycobacterium tuberculosis; assay: Bactericidal activity against Mycobacterium tuberculosis in pulmonary tuberculosis patient assessed as reduction in sputum bacterial count at 300 mg/kg, po once daily measured after 7 days; assay type: functional; outline: as §1
[14] = tested on: Mycobacterium tuberculosis; assay: Bactericidal activity against Mycobacterium tuberculosis in pulmonary tuberculosis patient assessed as reduction in sputum bacterial count at 300 mg/kg, po once daily measured after 4 days; assay type: functional; outline: as §1
[15] = tested on: Mycobacterium tuberculosis; assay: Bactericidal activity against Mycobacterium tuberculosis in pulmonary tuberculosis patient assessed as reduction in sputum bacterial count at 300 mg/kg, po once daily measured after 6 days; assay type: functional; outline: as §1
Homo sapiens [16] = assay: Cardiotoxicity in pulmonary tuberculosis patient assessed as increase in QT interval at 300 mg/kg, po once daily for 7 days; assay type: toxicity, organism-based; set-up: dose 300 mg/kg, route oral; settings: in vivo, 168 h
[17] = tested on: Mycobacterium tuberculosis; assay: Bactericidal activity against Mycobacterium tuberculosis in pulmonary tuberculosis patient assessed as reduction in sputum bacterial count at 300 […], po once daily measured after 3 days; assay type: functional; outline: as §1
Homo sapiens [18] = assay: Toxicity in pulmonary tuberculosis patient assessed as hemoptysis at 300 mg/kg, po once daily; assay type: organism-based; set-up: dose 300 mg/kg, route oral; settings: in vivo

Row | SMILES | log10CFU/ml [1] | log10CFU/ml [2] | log10CFU/ml [3] | Time (Homo sapiens [4]) | log10CFU/ml [5] | log10CFU/ml [6] | log10CFU/ml [7] | log10CFU/ml [8] | log10CFU/ml [9] | log10CFU/ml [10] | log10CFU/ml [11] | log10CFU/ml [12] | log10CFU/ml [13] | log10CFU/ml [14] | log10CFU/ml [15] | Time (Homo sapiens [16]) | log10CFU/ml [17] | Activity (Homo sapiens [18])
1 | CO[C@H]1/C=C/O[C@@]2(C)Oc3c(C)c(O)c4c(O)c(c(/C=N/N5CCN(C)CC5)c(O)c4c3C2=O)NC(=O)/C(C)=C\C=C\[C@H](C)[C@H](O)[C@@H](C)[C@@H](O)[C@@H](C)[C@H](OC(C)=O)[C@@H]1C [RIFAMPIN] | -1.7 | -0.28 | -1.17 | 13 ms | -0.88 | -1.82 | -1.55 | -0.89 | – | – | – | – | – | – | – | – | – | –
2 | NNC(=O)c1ccncc1 [ISONIAZID] | – | – | – | – | – | – | – | – | -1.94 | -0.57 | -1.41 | -0.43 | -1.88 | -1.32 | -1.68 | 20.2 ms | -1.34 | 13.3%
